Source: ChEMBL document CHEMBL2040734, “Benzothiazoles: search for anticancer agents” (2012)

How the values were obtained:
Format in all cases: functional
[1] = test system: HL-60(TB); assay: Cytotoxicity against human HL-60(TB) cells assessed as cell growth at 0.1 uM after 48 hrs by sulforhodamine B assay; conditions: HL-60, 48 h, read-out: Activity
In short: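 NCI five-dose screen on the HL-60(TB) leukaemia line, grown in RPMI 1640 with 5% FBS and 2 mM L-glutamine and plated for 24 h before dosing. DMSO stocks were diluted in medium. Cells were exposed 48 h at 37 °C, then settled cells were fixed in 16% TCA (final) and stained with SRB, absorbance 515 nm. Percent growth = (Ti−Tz)/(C−Tz)×100, or (Ti−Tz)/Tz×100 when Ti<Tz.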

[2] = test system: LOX IMVI; assay: Cytotoxicity against human LOXIMVI cells assessed as cell growth at 0.1 uM after 48 hrs by sulforhodamine B assay; conditions: read-out: Activity
[3] = test system: SF-539; assay: Cytotoxicity against human SF539 cells assessed as cell growth at 100 uM after 48 hrs by sulforhodamine B assay; conditions: SF-539, 48 h, read-out: Activity
[4] = test system: SN12C; assay: Cytotoxicity against human SN12C cells assessed as cell growth at 100 uM after 48 hrs by sulforhodamine B assay; conditions: read-out: Activity
[5] = test system: MCF7; assay: Cytotoxicity against human MCF7 cells assessed as cell growth at 100 uM after 48 hrs by sulforhodamine B assay; conditions: MCF7, 48 h, read-out: Activity
[6] = test system: NCI-H23; assay: Cytotoxicity against human NCI-H23 cells assessed as cell growth at 1 uM after 48 hrs by sulforhodamine B assay; conditions: NCI-H23, 48 h, read-out: Activity
[7] = test system: SF-268; assay: Cytotoxicity against human SF268 cells assessed as cell growth at 1 uM after 48 hrs by sulforhodamine B assay; conditions: SF-268, 48 h, read-out: Activity
[8] = test system: OVCAR-8; assay: Cytotoxicity against human OVCAR8 cells assessed as cell growth at 1 uM after 48 hrs by sulforhodamine B assay; conditions: OVCAR-8, 48 h, read-out: Activity
[9] = test system: DU-145; assay: Cytotoxicity against human DU145 cells assessed as cell growth at 1 uM after 48 hrs by sulforhodamine B assay; conditions: DU-145, 48 h, read-out: Activity
In short: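 NCI-60 five-dose screen. Cells were grown in RPMI 1640 with 5% FBS and 2 mM L-glutamine and preincubated 24 h. Compound (DMSO stock) was tested at 0.01, 0.1, 1, 10 and 100 µM for 48 h at 37 °C. Cells were fixed in situ with cold TCA (final 10%) and stained with 0.4% SRB. A515 was read, and percent growth was calculated against time-zero and control plates.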

[10] = test system: RPMI-8226; assay: Cytotoxicity against human RPMI8226 cells assessed as cell growth at 10 uM after 48 hrs by sulforhodamine B assay; conditions: RPMI-8226, 48 h, read-out: Activity
[11] = test system: MDA-MB-435; assay: Cytotoxicity against human MDA-MB-435 cells assessed as cell growth at 10 uM after 48 hrs by sulforhodamine B assay; conditions: MDA-MB-435, 48 h, read-out: Activity
[12] = test system: OVCAR-4; assay: Cytotoxicity against human OVCAR4 cells assessed as cell growth at 10 uM after 48 hrs by sulforhodamine B assay; conditions: OVCAR-4, 48 h, read-out: Activity
[13] = test system: HCC 2998; assay: Cytotoxicity against human HCC2998 cells assessed as cell growth at 10 '-5 M after 48 hrs by sulforhodamine B assay; conditions: HCC 2998, 48 h, read-out: Activity
In short: (§1)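 Primary one-dose screen across the NCI 60-line panel at 10 µM. Cells were grown in RPMI 1640 with 5% FBS and 2 mM L-glutamine and held 24 h before drug. Drug was diluted from a DMSO concentrate. Exposure was 48 h at 37 °C, 5% CO2. Cells were fixed with TCA and stained with SRB, with absorbance read at 515 nm. Percent growth was calculated against time-zero and untreated control.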

[14] = test system: HCT-116; assay: Cytotoxicity against human HCT116 cells assessed as cell growth at 10 '-5 M after 48 hrs by sulforhodamine B assay; conditions: HCT-116, 48 h, read-out: Activity; in short: as §1
[15] = test system: U-251; assay: Cytotoxicity against human U251 cells assessed as cell growth at 10 '-5 M after 48 hrs by sulforhodamine B assay; conditions: U-251, 48 h, read-out: Activity
[16] = test system: UACC-62; assay: Growth inhibition of human UACC62 cells after 48 hrs by sulforhodamine B assay; conditions: UACC-62, 48 h; for CC50: read-out: LC50 (the source's name)
In short: (§2)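 Adherent NCI-60 lines were grown in RPMI 1640 with 5% FBS and 2 mM L-glutamine, plated at 5000–40,000 cells/well and preincubated 24 h. They were then exposed to five concentrations (0.01–100 µM, from a DMSO stock) for 48 h at 37 °C, 5% CO2. Cells were fixed with cold TCA (10% final, 60 min, 4 °C) and stained with 0.4% SRB. Dye was solubilized in 10 mM Tris base and A515 read. GI50 was derived from time-zero, control and treated absorbances.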

[17] = test system: OVCAR-3; assay: Growth inhibition of human OVCAR3 cells after 48 hrs by sulforhodamine B assay; conditions: OVCAR-3, 48 h; for CC50: read-out: LC50 (the source's name); in short: as §2
[18] = test system: A498; assay: Growth inhibition of human A498 cells after 48 hrs by sulforhodamine B assay; conditions: A498, 48 h; for CC50: read-out: LC50 (the source's name)
In short: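 A498 adherent renal cells, plated in RPMI 1640 with 5% FBS and 2 mM L-glutamine, were preincubated for 24 h and then exposed for 48 h at 37 °C to 0.01–100 µM. Fixation was 10% TCA (final) for 60 min at 4 °C, then SRB staining and absorbance at 515 nm. GI50 was derived from (Ti−Tz)/(C−Tz)×100 = 50, using time-zero plates.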

[19] = test system: SF-268; assay: Cytotoxicity against human SF268 cells assessed as cell growth at 0.01 uM after 48 hrs by sulforhodamine B assay; conditions: SF-268, 48 h, read-out: Activity
[20] = test system: NCI-H226; assay: Cytotoxicity against human NCI-H226 cells assessed as cell growth at 0.1 uM after 48 hrs by sulforhodamine B assay; conditions: NCI-H226, 48 h, read-out: Activity
[21] = test system: NCI-H226; assay: Cytotoxicity against human NCI-H226 cells assessed as cell growth at 1 uM after 48 hrs by sulforhodamine B assay; conditions: NCI-H226, 48 h, read-out: Activity
[22] = test system: NCI-H226; assay: Cytotoxicity against human NCI-H226 cells assessed as cell growth at 10 uM after 48 hrs by sulforhodamine B assay; conditions: NCI-H226, 48 h, read-out: Activity
[23] = test system: NCI-H226; assay: Cytotoxicity against human NCI-H226 cells assessed as cell growth at 100 uM after 48 hrs by sulforhodamine B assay; conditions: NCI-H226, 48 h, read-out: Activity
[24] = test system: HOP-92; assay: Growth inhibition of human HOP92 cells after 48 hrs by sulforhodamine B assay; conditions: HOP-92, 48 h; in short: as §2

SMILES	growth at 0.1 µM [1] [%]	growth at 0.1 µM [2] [%]	growth at 100 µM [3] [%]	growth at 100 µM [4] [%]	growth at 100 µM [5] [%]	growth at 1 µM [6] [%]	growth at 1 µM [7] [%]	growth at 1 µM [8] [%]	growth at 1 µM [9] [%]	growth at 10 µM [10] [%]	growth at 10 µM [11] [%]	growth at 10 µM [12] [%]	growth at 10 µM [13] [%]	growth at 10 µM [14] [%]	GI50 [16] [nM]	TGI [16] [nM]	CC50 [16] [nM]	GI50 [17] [nM]	TGI [17] [nM]	CC50 [17] [nM]	other results
Cc1ccc2nc(Nc3c(C)cccc3C)sc2c1	106	93	48	52	46	79	79	89	94	55	-26	55	54.1	19.4	1150	> 100000	> 100000	> 100000	> 100000	> 100000	growth at 10 µM [15]: 34%; CC50 [18]: > 100000 nM; growth at 0.01 µM [19]: 94%
Clc1cccc(Cl)c1Nc1nc2cccc(Cl)c2s1	103	89	-57	-84	-55	59	62	58	75	-19	-77	-90	-26.1	-87.1	1010	2370	5550	983	2200	4860	growth at 0.1 µM [20]: 45%; growth at 1 µM [21]: -9%; growth at 10 µM [22]: -83%; growth at 100 µM [23]: -72%; GI50 [24]: 71.8 nM; TGI [24]: 690 nM; CC50 ([24]; read-out: LC50 (the source's name)): 3610 nM; GI50 [18]: 260 nM; TGI [18]: 1620 nM; CC50 [18]: 4160 nM; growth at 0.01 µM [19]: 98%
